The list is not random: actives were taken first. Their share in the collection is about 1.3%.
ASAP1 GAP inh – inhibitors of human ASAP1 ArfGAP activity | Q9ULH1 | ASAP1-stimulated ARF1 GTP hydrolysis, GDP FP detection | inhibition, % at 16.5 µM | 360,000 tested, 0.19% active; in the data active = inhibition above about 25%;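 also: 0% = vehicle with enzyme and substrate and 100% = no enzyme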
ARFGAP1 inh – inhibitors of rat ARFGAP1. 360,000 tested, 0.26% active. Arfgap1-stimulated ARF1 GTP hydrolysis, GDP FP detection. AID 651572. inhibition, % at 16.5 µM. Q62848;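 active = inhibition above a per-plate limit, mean inhibition of low control wells plus 3 SD, cut at about 25% in these data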;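 also: 0% = DMSO wells with enzyme and 100% = wells lacking Arfgap1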
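material = rat Arfgap1 catalytic domain, aa 1-136 | also added = human ARF1(Δ1-17)-GTP substrate | compound dosing = one concentration, 16.5 µM, DMSO 1.26% | times = GTP hydrolysis reaction 2 h at 25 °C | measured by = FP, GDP Alexa 633 tracer displaced from anti-GDP antibody, 620/688 nm | evaluation = percent inhibition of Arfgap1-stimulated GTP hydrolysis | replication = single well per compound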
TDP2 inh – blocks human TDP2 phosphodiesterase activity. O95551. inhibition, % at 12.8 µM. recombinant TDP2, T5PNP hydrolysis, p-nitrophenol absorbance 415 nm. 370,000 tested, 0.34% active;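 active = inhibition above the mean of all tested compounds plus 3 SD, set per campaign, cut at about 25% in these data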;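 also: 0% = DMSO with enzyme and 100% = buffer with substrate but no TDP2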
Target sequence (O95551 whole entry, looked up): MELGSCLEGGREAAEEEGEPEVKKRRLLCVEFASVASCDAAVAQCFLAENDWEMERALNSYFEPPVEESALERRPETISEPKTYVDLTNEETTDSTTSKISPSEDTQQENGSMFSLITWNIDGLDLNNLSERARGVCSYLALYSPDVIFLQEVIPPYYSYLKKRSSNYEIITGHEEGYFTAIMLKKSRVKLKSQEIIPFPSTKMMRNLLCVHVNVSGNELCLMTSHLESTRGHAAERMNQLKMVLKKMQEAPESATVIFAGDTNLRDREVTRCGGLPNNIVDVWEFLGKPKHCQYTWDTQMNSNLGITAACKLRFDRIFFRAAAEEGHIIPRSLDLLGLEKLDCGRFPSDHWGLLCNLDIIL
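Incubation: 2 h at 37 °C; Test system: recombinant human TDP2; Quantity: enzyme 120 nM; Read-out basis: percent inhibition; Medium: 50 mM Tris-HCl pH 7.5 with Mg2+, KCl, DTT, BSA; Repeats: single replicate; Compound: 12.8 µM single point, 1% DMSO; Signal: epi absorbance; Reagent: 5 mM T5PNP chromogenic substrate; Benchmarks: no-enzyme high, DMSO-plus-enzyme low.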
LEDGF integ inh – blocks HIV-1 LEDGF/p75-dependent DNA integration; 370,000 tested, 0.64% active; TR-FRET IN-LEDGF/p75 DNA integration, Eu/Cy5; inhibition, % at 3.7 µM;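 active = inhibition above the screen-wide mean plus 3 SD, cut at about 13% in these data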;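 also: signal is the Cy5 over europium emission ratio at 671 and 618 nm; 0% = plate median of compound wells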
CASP6 VEID inh – blocks human caspase-6 cleavage activity; 350,000 tested, 0.53% active; P55212; inhibition, % at 12.5 µM; purified caspase-6, Z-VEID-R110 cleavage fluorescence; AID 686996;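 active = mean inhibition across replicates at least about 35%, with every replicate also reaching that limit, limit read from the data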;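 also: 0% = median of neutral control wells and 100% = no fluorescence left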
Target sequence (P55212 24-179 limits assumed): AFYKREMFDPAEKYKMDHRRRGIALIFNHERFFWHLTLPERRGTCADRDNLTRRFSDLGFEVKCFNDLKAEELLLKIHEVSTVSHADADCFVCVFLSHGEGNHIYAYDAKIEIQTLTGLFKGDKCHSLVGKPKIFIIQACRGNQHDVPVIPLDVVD
Target sequence (P55212 194-293 limits assumed): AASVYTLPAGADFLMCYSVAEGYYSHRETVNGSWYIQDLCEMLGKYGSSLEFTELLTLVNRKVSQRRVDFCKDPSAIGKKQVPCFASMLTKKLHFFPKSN
IN multimer up – HIV-1 integrase multimerization activation, counter-screen; shares compounds with LEDGF integ inh; 2,000 tested, 17% active; TR-FRET HIV-1 integrase multimerization, biochemical; AID 1053131; activation, % at 7.7 µM; in the data active = activation above about 8.9%
TR-FRET interf – TR-FRET optical interference, LEDGF/p75 integration counter-screen; shares compounds with LEDGF integ inh; TR-FRET optical interference counterscreen, HIV-1 IN multimerization; inhibition, % at 7.7 µM; 2,000 tested, under 10 active; AID 1053135;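 active = inhibition above the mean over all tested compounds plus 3 SD, which no compound reached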;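 also: 0% = integrase with antibodies and DMSO and 100% = antibodies without integrase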
LEDGF integ conf – LEDGF/p75-dependent HIV-1 integration inhibition, confirmation. shares compounds with LEDGF integ inh. TR-FRET LEDGF/p75-dependent HIV-1 integration, biochemical. inhibition, % at 3.7 µM. 2,000 tested, 36% active. AID 1053136; in the data active = inhibition above about 14%
Active calls of the source: *; x = not tested or not shown.

SMILES	ASAP1 GAP inh	ARFGAP1 inh	TDP2 inh	LEDGF integ inh	CASP6 VEID inh	IN multimer up	TR-FRET interf	LEDGF integ conf
O=S(=O)(c1ccccc1F)N1CC[C@@H]2[C@H]1c1cc(-c3ccccc3)ccc1N[C@@H]2CO	x	x	x	x	2	x	x	x
O=C1Cc2cccc(=O)c(O)c2C(=O)O1	3	-3	8	20*	38*	6	-31	26*
O=C(Nc1cc(N2CCCCC2)ncn1)c1ccccc1	2	3	4	0	0	x	x	x
Cc1nc(N2CCOCC2)[nH]c(=O)c1CCC(C)C	1	-10	-5	-1	x	x	x	x
Oc1ccc(NC(=S)Nc2ccc(O)cc2)cc1	-10	-1	20	17*	32	6	-28	1
Cc1nnc(-c2ccc(Oc3ccc(Br)cc3)c([N+](=O)[O-])c2)o1	-5	8	-3	16*	0	0	2	-7
O=C(O)/C(=C\c1ccco1)NC(=O)c1cccc2ccccc12	2	-4	4	29*	41*	3	-17	7
CCOc1cc(CNCCSc2nnnn2C)cc(Br)c1OCc1ccc(F)cc1	-1	3	10	-3	0	x	x	x
CCc1cc(=O)oc2cc(C)c(CN3CCCC3)c(O)c12	-22	-17	-7	35*	x	6	-30	40*
CCNC(=O)C1(C)CCN(C(=O)c2ccc(OC)cc2OC)C1 (stereo unspecified)	-2	-7	11	1	-1	x	x	x
O=S(=O)(c1ccc(F)cc1)N1CCCc2nc(-c3ccccc3)ccc21	-12	-9	5	2	-5	x	x	x
CCN1CCN(C(=O)Cn2ncc3c2-c2ccccc2OC3)CC1	1	8	-4	-2	-3	x	x	x
COc1ccc(C(=O)N(c2ccc(OC)cc2)S(=O)(=O)c2cccs2)cc1	-3	-9	0	24*	2	0	-2	-2
CCN(CC)c1ccc(NC(=O)CCS(=O)(=O)c2ccc(Br)cc2)c(C)c1	-5	0	-10	17*	x	35*	-128	12
COCCN(C(=O)c1cc2c(s1)CCCCC2)c1c(N)n(CC(C)C)c(=O)[nH]c1=O	-4	4	3	5	6	x	x	x
Cc1ccc2nsnc2c1NC(=O)c1sc2ccccc2c1Cl	-9	6	-1	25*	x	4	-13	1
O=c1[nH]c2ccccc2cc1CN(Cc1cccnc1)S(=O)(=O)c1ccc([N+](=O)[O-])cc1	-3	9	3	0	-1	x	x	x
C[C@H](CO)N1C[C@H](C)[C@H](CN(C)Cc2ccc(C(F)(F)F)cc2)OCCCC[C@H](C)Oc2ccc(NC(=O)NC3CCCCC3)cc2C1=O	x	x	x	x	2	x	x	x
Cc1c(N=C2C=CC(=O)c3ccccc32)c(=O)n(-c2ccccc2)n1C	7	5	24	6	28	x	x	x
COc1cccc(NC(=O)c2cc(OC)c(OC)c(OC)c2Br)c1	1	5	11	14*	0	1	-4	2
CC(=O)Oc1ccc(/C=C2/C(=O)N(c3ccccc3)N=C2C)cc1	5	22	71*	51*	7	1	-4	-2
O=C(O)/C=C/C(=O)N1Cc2cc3ccccc3nc2C1	12	8	-5	19*	54*	0	-1	3
O=C1C=CC(c2c[nH]c3ccccc23)CC1 (stereo unspecified)	10	-1	7	-1	15	x	x	x
COC(=O)c1ccc(NC(=S)Nc2ccc(O)cc2)cc1	1	4	-5	5	3	x	x	x
O=C(COC(=O)/C=C/c1ccco1)Nc1cc(S(=O)(=O)N2CCOCC2)ccc1Cl	-18	-2	5	15*	28	1	-6	-13
SMILES	ASAP1 GAP inh	ARFGAP1 inh	TDP2 inh	LEDGF integ inh	CASP6 VEID inh	IN multimer up	TR-FRET interf	LEDGF integ conf
Clc1ccc(CN2CCSCC2)c(Cl)c1	-2	2	10	-3	2	x	x	x
Cc1ccc(NC(=O)CN(c2ccccc2F)S(C)(=O)=O)cc1	6	-7	-6	21*	-4	-2	12	-4
Cc1ccc(N2CC(C(=O)N3CCC(C(=O)Nc4nncs4)CC3)CC2=O)cc1 (stereo unspecified)	-2	0	-12	-1	8	x	x	x
Cc1nc2ccccc2n1CCC(=O)O	11	10	-2	0	x	x	x	x
COc1ccc(S(=O)(=O)N2CCOCC2)cc1C(=O)Nc1cc(C)on1	-5	8	1	86*	x	1	-4	0
C[C@H]1CN([C@@H](C)CO)C(=O)Cc2cc(N(C)C)ccc2O[C@@H]1CN(C)C(=O)Nc1ccccc1	x	x	x	x	-1	x	x	x
COCCCNc1nc(SCc2ccccc2)nc2sc3c(c12)CCC3	2	3	5	14*	x	2	-10	-2
COc1ccc(OC)c(CNC(=O)CCNC(=O)Cn2ccc3ccccc3c2=O)c1	5	11	-4	47*	x	-1	4	3
O=C(Nc1cccnc1N1CCOCC1)c1cccs1	-1	8	-6	-5	-1	x	x	x
CCCCCCCCN1C(=O)[C@H](CC(=O)NCc2cccc3ccccc23)C[C@@]2(C(=O)OC)CC(C)(C)CC=C12	8	12	5	2	-1	x	x	x
COc1cccc(NC(=O)N2CCC(C(=O)Nc3ccc(C)cc3C)CC2)c1	-12	1	-2	38*	x	1	-7	-4
COc1ccc2cc(C3CC=C(COC(C)=O)CN3S(=O)(=O)c3ccccc3[N+](=O)[O-])n(C(=O)OC(C)(C)C)c2c1 (stereo unspecified)	1	-6	1	0	1	x	x	x
COc1ccccc1-c1ccc(/C=C2\C=CC(=O)O2)o1	5	2	6	44*	-1	2	-6	11
CC(NS(=O)(=O)c1ccc(Br)cc1F)[C@H](O)c1ccccc1 (stereo partly specified)	-4	-6	5	15*	2	2	-8	-3
CCCCn1c(NC(=O)C2CCCCC2)nc2ccccc21	12	1	-15	28*	x	1	-3	17*
Oc1ccc(N=Nc2c(O)ccc3ccccc23)cc1	4	9	-12	-1	3	x	x	x
CC1CCN(c2ccc(/C=N/n3nnnc3N)cc2[N+](=O)[O-])CC1	18	4	-22	3	x	x	x	x
